Compound activity: PubChem, Broad Institute
The full list was thinned out, with hits kept by preference.
T cruzi growth-1 – T. cruzi proliferation inhibition; 5.9% of 77,000 active; T. cruzi beta-gal in NIH3T3, GalScreen luminescence, 90 h; inhibition, % at 8.34 µM;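 active = mean inhibition above about 93%, with at least 55% of replicates each passing it, limit read from the data, passing the limit was not always enough; inconclusive = only one of those two conditions holds; inactive = neither condition holds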
IDH1 R132H inh – IDH1 R132H (human) inhibition | IDH1 R132H reductase, diaphorase/resazurin fluorescence, 60 min | inhibition, % at 10 µM | 0.18% of 70,000 active | AID 624101; in the data active = inhibition above about 34%; inconclusive = no clear call, values can overlap the other calls; inactive = below about 11%
KDM4C inh – KDM4C (human) demethylase inhibition. GST-KDM4C 2-372, H3K9me3 peptide, LANCE TR-FRET. Q9H3R0. inhibition, % at 12.5 µM. 0.15% of 96,000 active;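 active = mean replicate inhibition above about 25%, with at least 55% of replicates also reaching it, limit read from the data, passing the limit was not always enough; inconclusive = only one of those two conditions met; inactive = neither condition met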
Target sequence (Q9H3R0 2-372 limits assumed): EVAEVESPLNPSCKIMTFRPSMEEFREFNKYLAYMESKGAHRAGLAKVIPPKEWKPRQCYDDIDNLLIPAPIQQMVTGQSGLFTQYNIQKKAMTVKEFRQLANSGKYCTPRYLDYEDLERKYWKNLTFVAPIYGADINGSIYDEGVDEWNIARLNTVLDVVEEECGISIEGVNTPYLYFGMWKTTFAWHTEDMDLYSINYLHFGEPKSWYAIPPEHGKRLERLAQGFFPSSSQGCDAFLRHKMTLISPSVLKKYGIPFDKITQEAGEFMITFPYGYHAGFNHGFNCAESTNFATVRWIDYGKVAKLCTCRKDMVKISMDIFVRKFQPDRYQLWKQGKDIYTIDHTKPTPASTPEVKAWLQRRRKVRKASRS
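Material: GST-tagged GASC-1 (JMJD2C) catalytic fragment, aa 2-372 / Quantity: enzyme final amount 10 nM / Medium: HEPES buffer, pH 7.5, plus ascorbate / Doses: one test concentration per compound / Incubation: 30 min reaction, 60 min detection, RT / Measured by: LANCE TR-FRET / Read-out: inhibition from TR-FRET ratio decrease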
T cruzi growth-2 – inhibitors of T. cruzi proliferation. shares compounds with T cruzi growth-1. T. cruzi beta-gal in NIH3T3, GalScreen luminescence, 90 h. inhibition, % at 8.35 µM. 72% of 5,600 active. AID 651739;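 active = mean replicate inhibition above about 95% and at least 55% of replicates individually reaching it, limit read from the data; inconclusive = only one of the two criteria is met; inactive = neither criterion is met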
T cruzi growth-3 – blocks T. cruzi growth in NIH3T3 host cells; shares compounds with T cruzi growth-1; T. cruzi beta-gal in NIH3T3, GalScreen luminescence, 90 h; inhibition, % at 2.09 µM; 21% of 5,600 active; AID 651740;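 active = mean inhibition above about 95%, with at least 55% of replicates also reaching it, limit read from the data; inconclusive = meets just one of the two conditions; inactive = meets neither condition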
3T3 cytotox – kills mouse NIH/3T3 fibroblasts | NIH/3T3 viability, CellTiter-Glo ATP luminescence, 90 h | shares compounds with T cruzi growth-1 | cytotoxicity (signal decrease), % at 8.35 µM | 14% of 5,600 active | AID 651742;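 active = mean signal decrease across replicates above about 35% based on untreated-well scatter, with enough replicates individually passing, limit read from the data; inconclusive = no rule stated though some were filed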
3T3 cytotox 2 – NIH/3T3 (mouse) viability loss | inhibition, % at 24.9 µM | NIH/3T3 viability, CellTiter-Glo ATP luminescence, 90 h | 56% of 5,600 active | AID 651744 | shares compounds with T cruzi growth-1;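 active = mean loss of cell viability signal at or above a set limit, and enough replicates individually reaching it; inconclusive = meets only the mean limit or only the replicate share; inactive = meets neither condition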
A number is an active result; n = inactive; u = inconclusive; x = not tested or not shown.

SMILES	T cruzi growth-1	IDH1 R132H inh	KDM4C inh	T cruzi growth-2	T cruzi growth-3	3T3 cytotox	3T3 cytotox 2
Cc1noc(C)c1S(=O)(=O)Nc1ccc2c(c1)C(=O)N([C@@H](C)CO)C[C@H](C)[C@H](CN(C)C(=O)Nc1ccc(C(F)(F)F)cc1)OCCCC[C@H](C)O2	n	n	n	x	x	x	x
COc1ccc(CN(C)C[C@H]2Oc3ccc(NS(=O)(=O)c4ccc(OC)cc4)cc3CC(=O)N([C@H](C)CO)C[C@H]2C)cc1	n	x	n	x	x	x	x
Cc1ccc(-c2ccc3c(c2)O[C@@H](CN(C)Cc2cccnc2)[C@H](C)CN([C@H](C)CO)S3(=O)=O)cc1	118.1	n	n	u	104.3	80.0	102.4
C[C@@H]1CN([C@@H](C)CO)C(=O)c2cc(C#CC3CCCCC3)cnc2O[C@@H]1CN(C)C(=O)NC1CCCC1	100	n	n	107	n	n	100
C[C@@H]1CCCCO[C@@H](CN(C)Cc2ccc3c(c2)OCO3)[C@H](C)CN([C@H](C)CO)C(=O)c2cc(NC(=O)Nc3ccc(C(F)(F)F)cc3)ccc2O1	119.3	x	n	101.8	109.8	n	104.2
O=C(CCCCCC(=O)Nc1ccccc1O)N/N=C/c1cccs1	x	n	x	x	x	x	x
O=C(O)CCCCCC(=O)N/N=C/C1CCCCC1	x	n	x	x	x	x	x
C[C@H]1CN([C@@H](C)CO)C(=O)c2cc(NC(=O)CCC(F)(F)F)ccc2O[C@H]1CN(C)CC1CCCCC1	n	n	n	x	x	x	x
COc1ccc(-c2cc(-c3cccs3)nc(SC(C(=O)O)c3ccccc3)c2C#N)cc1 (stereo not given)	x	n	x	x	x	x	x
CN1C(=O)c2cc(NC(=O)c3ccc(F)cc3)ccc2OC[C@@H]2O[C@@H](CC(=O)NCC3CCCCC3)CC[C@@H]21	n	x	n	x	x	x	x
COc1ccc(S(=O)(=O)Nc2ccc3c(c2)C(=O)N([C@H](C)CO)C[C@H](C)[C@@H](CN(C)S(=O)(=O)c2ccc(Cl)cc2)OCCCC[C@H](C)O3)cc1	n	n	n	x	x	x	x
COc1cccc(NC(=O)N(C)C[C@@H]2Oc3cc(C#Cc4ccc(F)cc4)ccc3S(=O)(=O)N([C@H](C)CO)C[C@@H]2C)c1	117	n	n	99	111	50	38
O=C(CC(C(=O)O)N1CCCCC1)Nc1ccccc1 (stereo not given)	x	n	x	x	x	x	x
COc1ccc(S(=O)(=O)N(C)C[C@@H]2OCCCC[C@@H](C)Oc3ccc(NS(=O)(=O)c4ccc(F)cc4)cc3C(=O)N([C@H](C)CO)C[C@@H]2C)cc1	n	x	n	x	x	x	x
C[C@H](CO)N1C[C@H](C)[C@@H](CN(C)Cc2ccc(C(F)(F)F)cc2)OCCCC[C@H](C)Oc2ccc(NS(C)(=O)=O)cc2C1=O	93	n	n	109	n	n	53
O=C(CSc1nnc(-c2ccncc2)n1-c1ccccc1)Nc1c(Cl)cccc1Cl	x	n	x	x	x	x	x
COc1ccc(Cl)cc1NC(=O)CSc1nnc(-c2ccccc2)n1C	x	n	x	x	x	x	x
CNC[C@@H]1Oc2ncc(C#CCC3CCCC3)cc2C(=O)N([C@H](C)CO)C[C@H]1C	u	n	n	109	u	n	106
CS(=O)(=O)N(CC(=O)Nc1cccc(C(F)(F)F)c1)c1cc(Cl)c(Cl)cc1Cl	x	n	x	x	x	x	x
CCn1c(SCC(=O)Nc2ccccc2F)nnc1-c1ccccc1F	x	n	x	x	x	x	x
Cn1c(SCC(=O)Nc2ccc(Br)cc2Cl)nnc1-c1cccc([N+](=O)[O-])c1	x	n	x	x	x	x	x
N#C[C@H]1[C@H](c2ccc(-c3cccc(F)c3)cc2)[C@H](CO)N1C(=O)NC1CCCC1	n	x	n	x	x	x	x
C[C@H]1CCCCO[C@H](CN(C)Cc2ccccc2)[C@@H](C)CN([C@@H](C)CO)C(=O)c2cc(NS(=O)(=O)c3ccc(Cl)cc3)ccc2O1	109	x	n	101	n	n	104
COc1cc(NC(=O)CS(=O)(=O)Cc2ccccc2)c(OC)cc1Cl	x	n	x	x	x	x	x
CC(=O)N1CCCCN2[C@H](C1)[C@@H](c1ccc(-c3ccc(C)cc3)cc1)[C@@H]2CO	111	x	n	n	n	n	n
SMILES	T cruzi growth-1	IDH1 R132H inh	KDM4C inh	T cruzi growth-2	T cruzi growth-3	3T3 cytotox	3T3 cytotox 2
CN1C[C@@H](O)COC[C@@H]2O[C@@H](CC(=O)N3CCN(c4ccccc4)CC3)CC[C@H]21	n	x	n	x	x	x	x
CC(=O)Nc1cccc(-c2nnc(SCC(=O)Nc3ccccc3F)n2C)c1	x	n	x	x	x	x	x
C[C@@H]1CN([C@H](C)CO)S(=O)(=O)c2ccc(-c3cccc(C#N)c3)cc2O[C@@H]1CN(C)C(=O)Nc1cc(F)ccc1F	x	x	n	x	x	x	x
C[C@@H]1CCCCO[C@H](CN(C)Cc2ccc(C(=O)O)cc2)[C@@H](C)CN([C@H](C)CO)C(=O)c2cc(NC(=O)Nc3cccc4ccccc34)ccc2O1	n	n	n	x	x	x	x
C[C@@H]1CN([C@H](C)CO)C(=O)Cc2cc(NC(=O)Nc3ccc4c(c3)OCO4)ccc2O[C@H]1CN(C)Cc1ccc(Oc2ccccc2)cc1	u	n	n	113	n	n	31
COc1cccc(-c2ccc3c(c2)O[C@@H](CN(C)C(=O)C2CC2)[C@@H](C)CN([C@@H](C)CO)S3(=O)=O)c1	105	x	n	n	n	n	45
O=C(NCCO)C(=O)NCc1ccco1	x	n	x	x	x	x	x
Cc1ccc(S(=O)(=O)N(C)C[C@@H]2OCCCC[C@H](C)Oc3ccc(NC(=O)C4CCCCC4)cc3C(=O)N([C@H](C)CO)C[C@H]2C)cc1	n	x	n	x	x	x	x
COc1ccc(S(=O)(=O)N(C)C[C@H]2OCCCC[C@H](C)Oc3ccc(NC(=O)Nc4ccccc4)cc3C(=O)N([C@H](C)CO)C[C@H]2C)cc1	n	x	n	x	x	x	x
COc1ccc(S(=O)(=O)N(C)CC(=O)Nc2cccc(SC)c2)cc1C	x	n	x	x	x	x	x
O=C(C[C@H]1C[C@H]2c3cc(NS(=O)(=O)c4ccc(F)cc4)ccc3O[C@H]2[C@@H](CO)O1)N1CCc2ccccc2C1	n	n	n	x	x	x	x
O=C(Nc1ccccc1F)N1CCCCN2[C@H](CO)[C@H](c3ccc(-c4cccnc4)cc3)[C@@H]2C1	113	x	n	105	n	n	n
Cc1ccc(S(=O)(=O)NCC(=O)Nc2ccc(Cl)c(C(F)(F)F)c2)cc1	x	n	x	x	x	x	x
CC(=O)N(C)C[C@@H]1Oc2cc(C#Cc3ccccn3)ccc2S(=O)(=O)N([C@H](C)CO)C[C@@H]1C	n	n	n	x	x	x	x
Cc1c(Br)c([N+](=O)[O-])nn1CC(=O)Nc1cc(F)ccc1F	x	n	x	x	x	x	x
COc1ccc(NC(=O)Nc2ccc3c(c2)[C@@H]2C[C@H](CC(=O)NCCc4ccccc4)O[C@@H](CO)[C@@H]2O3)cc1	176	n	n	105	u	n	n
CC(=O)O[C@@]1(C)C[C@@H](OC(=O)/C=C/c2ccc(O)cc2)[C@@H]2C(C(=O)O)=COC(O[C@@H]3O[C@H](CO)[C@@H](O)[C@H](O)[C@H]3O)[C@@H]21 (stereo not given in full)	x	n	x	x	x	x	x
O=C(OCc1nc2ccccc2s1)c1ccc([N+](=O)[O-])cc1	x	n	x	x	x	x	x
C[C@@H]1CCCCO[C@H](CN(C)S(=O)(=O)c2ccc(F)cc2)[C@H](C)CN([C@H](C)CO)C(=O)c2cc(NS(=O)(=O)c3ccc(Cl)cc3)ccc2O1	100.4	n	n	103.2	110.2	n	n
COc1ccc([N+](=O)[O-])cc1N(CC(=O)Nc1cc(Cl)ccc1Cl)S(C)(=O)=O	x	n	x	x	x	x	x
COC(=O)c1c(NC(=O)CSc2ccccn2)sc2c1CCC2	x	n	x	x	x	x	x
C[C@@H]1CN([C@@H](C)CO)C(=O)CCCn2nncc2CO[C@@H]1CN(C)Cc1ccc(C(=O)Nc2ccccc2N)cc1	n	x	n	x	x	x	x
CCOc1ccc(-n2c(SCC(=O)c3ccccc3)nnc2-c2ccncc2)cc1	x	n	x	x	x	x	x
